Reference: ChEMBL document CHEMBL3108721, “4,4'-Unsymmetrically substituted 3,3'-biphenyl alpha helical proteomimetics as potential coactivator binding inhibitors” (Bioorg Med Chem, 2014)

Legend:
[1] = target: T1, Estrogen receptor (Homo sapiens) (UniProt P03372); test: Competitive inhibition of ER-alpha (unknown origin)-GRIP1 interaction expressed in human HepG2 cells assessed as change in reporter gene activity after 40 hrs relative to control; assay type: cell-based; parameters: concentration or dose not given beside the values
T1 sequence (whole entry): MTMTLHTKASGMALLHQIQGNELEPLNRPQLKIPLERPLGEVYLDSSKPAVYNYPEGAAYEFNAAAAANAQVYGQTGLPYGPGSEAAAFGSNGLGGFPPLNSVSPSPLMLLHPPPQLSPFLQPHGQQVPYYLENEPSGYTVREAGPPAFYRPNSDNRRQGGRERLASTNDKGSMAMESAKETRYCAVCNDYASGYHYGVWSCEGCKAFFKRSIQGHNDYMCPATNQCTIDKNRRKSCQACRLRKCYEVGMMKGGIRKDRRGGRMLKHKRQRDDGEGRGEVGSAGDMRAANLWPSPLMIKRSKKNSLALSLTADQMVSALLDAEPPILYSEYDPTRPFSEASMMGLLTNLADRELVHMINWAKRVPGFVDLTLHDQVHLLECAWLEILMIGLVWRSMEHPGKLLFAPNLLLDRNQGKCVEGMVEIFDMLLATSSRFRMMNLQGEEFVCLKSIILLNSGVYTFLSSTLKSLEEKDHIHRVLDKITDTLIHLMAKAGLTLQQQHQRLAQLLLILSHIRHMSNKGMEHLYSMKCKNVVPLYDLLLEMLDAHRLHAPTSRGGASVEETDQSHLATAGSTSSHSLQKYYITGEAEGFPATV
Method in brief: (§1)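 HepG2 cells transfected with VP16-ERα, Gal4-DBD-fused GRIP1 LxxLL2 peptide and 5xGal4Luc3 reporter. […] Scored as >50% decrease or increase at <20, 20–50 or >50 μM, or <20% change. 4-hydroxytamoxifen as antagonist control. Cell death and precipitation flagged.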

[2] = target: T1, Estrogen receptor (Homo sapiens); test: Inhibition of ER-alpha (unknown origin) transcriptional activity expressed in ER-negative human SKBR3 cells coexpressing ERE assessed as change in reporter gene activity after 40 hrs in presence of estradiol relative to control; assay type: cell-based; parameters: concentration or dose not given beside the values; conditions: SK-BR-3
Method in brief: (§2)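 ER-negative SKBR3 cells cotransfected with 3xERE-TATA-luciferase, RST7-ERα and pCMV-β-gal for normalization. […] Scored as >50% decrease or increase at <20, 20–50 or >50 μM, or <20% change. 4-hydroxytamoxifen as antagonist control. Cell death above 50 μM flagged.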

[3] = target: T1, Estrogen receptor (Homo sapiens); test: Inhibition of ER-alpha (unknown origin) transcriptional activity expressed in ER-negative human SKBR3 cells coexpressing ERE assessed as change in reporter gene activity after 40 hrs relative to control; assay type: cell-based; parameters: concentration or dose not given beside the values; conditions: SK-BR-3; method in brief: as §2
[4] = target: T1, Estrogen receptor (Homo sapiens); test: Competitive inhibition of ER-alpha (unknown origin)-GRIP1 interaction expressed in human HepG2 cells assessed as change in reporter gene activity after 40 hrs in presence of estradiol relative to control; assay type: cell-based; parameters: concentration or dose not given beside the values; method in brief: as §1
HepG2 [5] = test: Cytotoxicity against human HepG2 cells expressing ER-alpha coexpressing GRIP1 assessed as cell death at >50 uM in presence of estradiol; assay type: cell-based; method in brief: as §1
[6] = target: T1, Estrogen receptor (Homo sapiens); test: Inhibition of ER-alpha (unknown origin) transcriptional activity expressed in ER-negative human SKBR3 cells coexpressing ERE assessed as increase in reporter gene activity at >50 uM after 40 hrs relative to control; assay type: cell-based; parameters: scale not given: the % may be the effect or the level left; conditions: SK-BR-3; method in brief: as §2
HepG2 [7] = test: Cytotoxicity against human HepG2 cells expressing ER-alpha coexpressing GRIP1 assessed as cell death at >50 uM; assay type: cell-based; method in brief: as §1
[8] = target: T1, Estrogen receptor (Homo sapiens); test: Competitive inhibition of ER-alpha (unknown origin)-GRIP1 interaction expressed in human HepG2 cells assessed as increase in reporter gene activity at >50 uM after 40 hrs relative to control; assay type: cell-based; parameters: scale not given: the % may be the effect or the level left; method in brief: as §1
[9] = target: T1, Estrogen receptor (Homo sapiens); test: Competitive inhibition of ER-alpha (unknown origin)-GRIP1 interaction expressed in human HepG2 cells assessed as decrease in reporter gene activity at less than 20 uM after 40 hrs relative to control; parameters: scale not given: the % may be the effect or the level left
[10] = target: T1, Estrogen receptor (Homo sapiens); test: Inhibition of ER-alpha (unknown origin) transcriptional activity expressed in ER-negative human SKBR3 cells coexpressing ERE assessed as increase in reporter gene activity at 20 to 50 uM after 40 hrs relative to control; assay type: cell-based; parameters: scale not given: the % may be the effect or the level left; conditions: SK-BR-3; method in brief: as §2
[11] = target: T1, Estrogen receptor (Homo sapiens); test: Inhibition of ER-alpha (unknown origin) transcriptional activity expressed in ER-negative human SKBR3 cells coexpressing ERE assessed as decrease in reporter gene activity at <20 uM after 40 hrs in presence of estradiol relative to control; assay type: cell-based; parameters: scale not given: the % may be the effect or the level left; conditions: SK-BR-3; method in brief: as §2
Estrogen receptor = target: T2, Estrogen receptor (Homo sapiens, UniProt P03372); test: Competitive inhibition of ER-alpha (unknown origin) ligand binding pocket expressed in ER-negative human SKBR3 cells coexpressing ERE using estradiol as substrate; assay type: cell-based, SK-BR-3
T2 sequence (P03372 whole entry): T1 sequence (whole entry)
Method in brief: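 SKBR3 (ER-negative breast cancer) cells were transfected with RST7–ERα, a 3xERE-TATA-luciferase reporter and a pCMV-β-gal normalization control. […] Cells were incubated 40 h, then luciferase reporter activity was read.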

[12] = target: T1, Estrogen receptor (Homo sapiens); test: Inhibition of ER-alpha (unknown origin) transcriptional activity expressed in ER-negative human SKBR3 cells coexpressing ERE assessed as decrease in reporter gene activity at <20 uM after 40 hrs relative to control; assay type: cell-based; parameters: scale not given: the % may be the effect or the level left; conditions: SK-BR-3; method in brief: as §2
[13] = target: T1, Estrogen receptor (Homo sapiens); test: Competitive inhibition of ER-alpha (unknown origin)-GRIP1 interaction expressed in human HepG2 cells assessed as decrease in reporter gene activity at <20 uM after 40 hrs relative to control; assay type: cell-based; parameters: scale not given: the % may be the effect or the level left; method in brief: as §1
[14] = target: T1, Estrogen receptor (Homo sapiens); test: Competitive inhibition of ER-alpha (unknown origin)-GRIP1 interaction expressed in human HepG2 cells assessed as decrease in reporter gene activity at <20 uM after 40 hrs in presence of estradiol relative to control; assay type: cell-based; parameters: scale not given: the % may be the effect or the level left; method in brief: as §1
[15] = target: T1, Estrogen receptor (Homo sapiens); test: Competitive inhibition of ER-alpha (unknown origin)-GRIP1 interaction expressed in human HepG2 cells assessed as decrease in reporter gene activity at >50 uM after 40 hrs in presence of estradiol relative to control; assay type: cell-based; parameters: scale not given: the % may be the effect or the level left; method in brief: as §1
[16] = target: T1, Estrogen receptor (Homo sapiens); test: Competitive inhibition of ER-alpha (unknown origin)-GRIP1 interaction expressed in human HepG2 cells assessed as decrease in reporter gene activity at >50 uM after 40 hrs relative to control; assay type: cell-based; parameters: scale not given: the % may be the effect or the level left; method in brief: as §1
[17] = target: T1, Estrogen receptor (Homo sapiens); test: Competitive inhibition of ER-alpha (unknown origin)-GRIP1 interaction expressed in human HepG2 cells assessed as increase in reporter gene activity at <20 uM after 40 hrs in presence of estradiol relative to control; assay type: cell-based; parameters: scale not given: the % may be the effect or the level left; method in brief: as §1
[18] = target: T1, Estrogen receptor (Homo sapiens); test: Inhibition of ER-alpha (unknown origin) transcriptional activity expressed in ER-negative human SKBR3 cells coexpressing ERE assessed as increase in reporter gene activity at <20 uM after 40 hrs relative to control; assay type: cell-based; parameters: scale not given: the % may be the effect or the level left; conditions: SK-BR-3; method in brief: as §2
[19] = target: T1, Estrogen receptor (Homo sapiens); test: Competitive inhibition of ER-alpha (unknown origin)-GRIP1 interaction expressed in human HepG2 cells assessed as increase in reporter gene activity at <20 uM after 40 hrs relative to control; assay type: cell-based; parameters: scale not given: the % may be the effect or the level left; method in brief: as §1

Activity [2] [%]	Activity [3] [%]	Activity [4] [%]	Activity [6] [%]	Activity [8] [%]	Compound	Activity (HepG2 [5])	Activity (HepG2 [7])	further results
< 20	< 20	< 20			CCCCCCCc1cc(-c2ccc(OCC(=O)OCC)c(CCCCCCC)c2)ccc1O			Activity [1]: < 20%
< 20		< 20	> 50	> 50	CCCCCCCc1cc(-c2ccc(OCC(=O)OCC)cc2)ccc1O	Toxic	Toxic	
< 20		< 20			CCOC(=O)COc1ccc(-c2ccc(OCCN(C)C)c(CC3CCCCC3)c2)cc1			Activity [9]: > 50%; Activity [10]: > 50%
< 20		< 20	> 50	> 50	CCCCCCCc1cc(-c2ccc(OCC(=O)OCC)c(CCCCCCC)c2)ccc1OCCN(C)C			
					CCOC(=O)COc1ccc(-c2ccc(OCCN(C)C)cc2)cc1Cc1ccc2ccccc2c1	Toxic	Toxic	Activity [11]: > 50%; IC50 (Estrogen receptor): 3.2 µM; Activity [12]: > 50%; Activity [13]: > 50%; Activity [14]: > 50%
< 20	< 20				CCCCCCCc1cc(-c2ccc(OCCN(C)C)cc2)ccc1OCC(=O)OCC			Activity [1]: < 20%; Activity [15]: > 50%
< 20		< 20	> 50	> 50	CCCCCCCc1cc(-c2ccc(OCC(=O)OCC)cc2)ccc1OCCN(C)C			
< 20		< 20		> 50	CCOC(=O)COc1ccc(-c2ccc(O)c(Cc3ccc4ccccc4c3)c2)cc1	Toxic	Toxic	Activity [10]: > 50%
< 20	< 20	< 20			CCOC(=O)COc1ccc(-c2ccc(OCCN(C)C)cc2)cc1Cc1ccc(-c2ccccc2)cc1	Toxic	Toxic	Activity [16]: > 50%
< 20	< 20	< 20			CCOC(=O)COc1ccc(-c2ccc(O)c(CC3CCCCC3)c2)cc1CC1CCCCC1	Toxic	Toxic	Activity [1]: < 20%
< 20					CCOC(=O)COc1ccc(-c2ccc(OCCN(C)C)c(Cc3ccc4ccccc4c3)c2)cc1			Activity [17]: > 50%; Activity [18]: > 50%; Activity [19]: > 50%
< 20		< 20	> 50	> 50	CCOC(=O)COc1ccc(-c2ccc(O)cc2)cc1Cc1ccc(-c2ccccc2)cc1	Toxic	Toxic	
